Activity calls are given as the source filed them. The calls are words filed in the database; no cut-off is given here.
How the values were obtained:
[1] = system: Salmonella typhimurium; assay: Antibacterial activity against Salmonella Typhimurium at 30 ug/disk by agar diffusion assay; type: functional, organism-based; details: Salmonella enterica subsp. enterica serovar Typhimurium
[2] = system: Enterobacter cloacae; assay: Antibacterial activity against Enterobacter cloacae at 30 ug/disk by agar diffusion assay; type: functional, organism-based
[3] = system: Escherichia coli; assay: Antibacterial activity against Escherichia coli at 30 ug/disk by agar diffusion assay; type: functional, organism-based
[4] = system: Klebsiella aerogenes; assay: Antibacterial activity against Klebsiella aerogenes at 30 ug/disk by agar diffusion assay; type: functional, organism-based
[5] = system: Staphylococcus aureus; assay: Antibacterial activity against Staphylococcus aureus at 30 ug/disk by agar diffusion assay; type: functional, organism-based
[6] = system: RAW264.7; assay: Antiinflammatory activity in mouse RAW264.7 cells assessed as inhibition of LPS-stimulated IL6 mRNA expression at 12.5 to 50 uM by RT-PCR; type: functional, cell-based
[7] = system: RAW264.7; assay: Antiinflammatory activity in mouse RAW264.7 cells assessed as suppression of LPS-stimulated IL6 production at 25 to 50 uM after 24 hrs by ELISA; type: functional, cell-based
Outline: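 Cells at 1.5 × 10^5 cells/mL were preincubated 18 h, then given LPS (1 μg/mL) plus samples (50 and 25 μM) for 24 h. Samples were dissolved in EtOH and diluted in DMEM, with final solvent ≤0.1%. IL-6 in the supernatant was measured by mouse ELISA. Mean ± SD of triplicate experiments.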

[8] = system: RAW264.7; assay: Inhibition of NO production in LPS-stimulated mouse RAW264.7 cells assessed as nitrite accumulation after 10 mins by Griess reaction method; type: functional, cell-based; details: RAW264.7, 10 min
Outline: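 Cells were stimulated 24 h with LPS (1 μg/mL) alone or with samples (250, 50, 10, 2 μM). Supernatant was mixed 1:1 with Griess reagent (0.1% naphthalene diamine dihydrochloride, 1% sulfanilamide, 2.5% H3PO4) for 10 min at room temperature. Absorbance at 540 nm was converted against a sodium nitrite standard curve. Mean ± SD of triplicates.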

[9] = biological target: T1, Prostaglandin G/H synthase 2 (Mus musculus) (UniProt Q05769); assay: Inhibition of COX2-mediated PGE2 production in LPS-stimulated mouse RAW264.7 cells at 25 to 50 uM by ELISA
T1 sequence (whole entry): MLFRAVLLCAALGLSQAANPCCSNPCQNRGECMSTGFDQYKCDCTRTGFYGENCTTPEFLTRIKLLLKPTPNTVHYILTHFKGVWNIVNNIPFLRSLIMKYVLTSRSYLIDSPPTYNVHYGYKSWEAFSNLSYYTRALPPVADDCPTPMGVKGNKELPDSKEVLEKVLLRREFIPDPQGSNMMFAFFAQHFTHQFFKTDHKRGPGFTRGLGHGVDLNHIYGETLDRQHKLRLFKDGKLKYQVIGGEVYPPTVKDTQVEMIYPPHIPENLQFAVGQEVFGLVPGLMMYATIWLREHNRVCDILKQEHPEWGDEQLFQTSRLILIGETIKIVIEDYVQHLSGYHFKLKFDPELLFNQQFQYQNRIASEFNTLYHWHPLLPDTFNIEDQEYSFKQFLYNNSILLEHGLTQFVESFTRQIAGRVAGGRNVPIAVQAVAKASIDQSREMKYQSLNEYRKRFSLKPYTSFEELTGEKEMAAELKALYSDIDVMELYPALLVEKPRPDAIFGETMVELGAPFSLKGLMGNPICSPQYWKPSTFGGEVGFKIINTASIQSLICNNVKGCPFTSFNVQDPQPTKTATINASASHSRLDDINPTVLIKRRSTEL

[10] = system: RAW264.7; assay: Inhibition of LPS-induced iNOS mRNA expression in mouse RAW264.7 cells at 12.5 to 50 uM by […]; type: functional, cell-based
Outline: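 Total RNA from LPS (1 μg/mL)-stimulated cells was isolated by Tri-Reagent. RNA (1 μg) was primed with oligo(dT)18 (70 °C, 5 min) and reverse-transcribed with M-MuLV and 0.5 μM dNTP (25 °C 5 min, 37 °C 60 min), then inactivated at 70 °C for 15 min.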

[11] = system: RAW264.7; assay: Cytotoxicity against mouse RAW264.7 cells after 24 hrs by WST-1 assay; type: cell-based; details: RAW264.7, 24 h
Outline: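 Cells were exposed 24 h to LPS (1 μg/mL) alone or with samples (250, 50, 10, 2 μM). WST-1 reagent was then added for 2 h, and formazan was read at 450 nm. Mean ± SD of triplicate experiments.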

| Compound | Activity [1] | Activity [2] | Activity [3] | Activity [4] | Activity [5] | inhibition [6] | Activity [7] | IC50 [8] [µM] | inhibition [9] | inhibition [10] | IC50 [11] [µM] |
| --- | --- | --- | --- | --- | --- | --- | --- | --- | --- | --- | --- |
| N=C(N)NCCC[C@@H](NC(=O)c1ccc(OC(=O)c2c[nH]c3ccccc23)cc1)C(=O)O | inactive | inactive | inactive | inactive | inactive | – | – | – | – | – | – |
| N=C(N)NCCC[C@@H](NC(=O)c1ccc(OC(=O)c2ccc(O)cc2)cc1)C(=O)O [HERDMANINE C] | inactive | inactive | inactive | inactive | inactive | Active | Active | 96 | Active | Active | – |
| N[C@@H](Cc1ccc(OC(=O)c2c[nH]c3cc(Br)c(O)cc23)cc1)C(=O)O [HERDMANINE D] | inactive | inactive | inactive | inactive | inactive | Active | Active | 9 | Active | Active | 170 |
